Data published in paper PMC3580954 (Biopolymers, 2013).
Positions count from the first letter of the chain named. Each block holds one molecule with its values, some of them ahead of it. Residues, ends and D or L forms follow the SMILES beside them.

Columns and labels:
W^2.71A PrRP receptor = biological target: T1, W^2.71A PrRP receptor (Homo sapiens, UniProt P49683, W127A); assay: IP accumulation assay, W^2.71A receptor mutant; format: cell-based; conditions: SD
T1 sequence (P49683 1-370 W127A): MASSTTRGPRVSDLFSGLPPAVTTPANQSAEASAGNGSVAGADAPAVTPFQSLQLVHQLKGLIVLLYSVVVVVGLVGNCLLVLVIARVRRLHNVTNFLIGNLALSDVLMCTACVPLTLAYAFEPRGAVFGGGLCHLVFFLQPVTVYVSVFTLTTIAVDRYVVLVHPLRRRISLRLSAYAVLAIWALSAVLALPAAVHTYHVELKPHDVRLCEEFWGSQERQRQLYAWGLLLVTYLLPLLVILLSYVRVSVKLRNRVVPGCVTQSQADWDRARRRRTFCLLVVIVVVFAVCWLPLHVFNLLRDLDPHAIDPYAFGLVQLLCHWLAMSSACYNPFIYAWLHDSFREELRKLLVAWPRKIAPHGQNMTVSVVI
Method in brief: (§1)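 COS-7 cells were transiently transfected with 0.4 µg plasmid of human PrRP receptor or its site-directed mutant, C-terminally fused to EYFP. One day after transfection and 16 h before stimulation, cells were labelled with 2 µCi/mL [³H]myo-inositol. They were then stimulated with increasing peptide concentrations for 1 h at 37°C in DMEM with 10 mM LiCl, and lysed in 0.1 M NaOH. IP was separated by anion exchange and counted by scintillation. EC50 came from concentration-response curves; runs were in duplicate, repeated ≥2 times.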

wt hPrRP receptor = biological target: T2, wt hPrRP receptor (Homo sapiens, UniProt P49683); assay: Signal transduction; format: cell-based; conditions: SD
T2 sequence (P49683 1-370): T1 sequence (P49683 1-370 W127A) with A127W
Method in brief: as §1

Y^2.64A PrRP receptor = biological target: T3, Y^2.64A PrRP receptor (Homo sapiens, UniProt P49683, Y120A); assay: IP accumulation assay, Y^2.64A receptor mutant; format: cell-based; conditions: SD
T3 sequence (P49683 1-370 Y120A): T1 sequence (P49683 1-370 W127A) with Y120A, A127W
Method in brief: as §1

F^2.66A PrRP receptor = biological target: T4, F^2.66A PrRP receptor (Homo sapiens, UniProt P49683, F122A); assay: IP accumulation assay, F^2.66A receptor mutant; format: cell-based; conditions: SD
T4 sequence (P49683 1-370 F122A): T1 sequence (P49683 1-370 W127A) with F122A, A127W

F^2.73A PrRP receptor = biological target: T5, F^2.73A PrRP receptor (Homo sapiens, UniProt P49683, F129A); assay: IP accumulation assay, F^2.73A receptor mutant; format: cell-based; conditions: SD
T5 sequence (P49683 1-370 F129A): T1 sequence (P49683 1-370 W127A) with A127W, F129A

R^2.69A PrRP receptor = biological target: T6, R^2.69A PrRP receptor (Homo sapiens, UniProt P49683, R125A); assay: IP accumulation assay, R^2.69A receptor mutant; format: cell-based; conditions: SD
T6 sequence (P49683 1-370 R125A): T1 sequence (P49683 1-370 W127A) with R125A, A127W

E^2.67A PrRP receptor = biological target: T7, E^2.67A PrRP receptor (Homo sapiens, UniProt P49683, E123A); assay: IP accumulation assay, E^2.67A receptor mutant; format: cell-based; conditions: SD
T7 sequence (P49683 1-370 E123A): T1 sequence (P49683 1-370 W127A) with E123A, A127W

PrRP receptor (GPR10) = biological target: T8, PrRP receptor (GPR10) (Homo sapiens, UniProt P49683); assay: radioligand binding on transfected COS-7 cells
T8 chain: T1 sequence (P49683 1-370 W127A) with A127W

EC50 (W^2.71A PrRP receptor): 2120 ± 390 nM
EC50 (wt hPrRP receptor): 2.3 ± 0.5 nM
EC50 (Y^2.64A PrRP receptor): 434 ± 96 nM
Molecule: CC[C@H](C)[C@H](NC(=O)CNC(=O)[C@H](CCCNC(=N)N)NC(=O)[C@H](CO)NC(=O)[C@H](C)NC(=O)[C@H](Cc1ccc(O)cc1)NC(=O)[C@@H](N)Cc1c[nH]c2ccccc12)C(=O)N[C@@H](CCCNC(=N)N)C(=O)N1CCC[C@H]1C(=O)N[C@H](C(=O)NCC(=O)N[C@@H](CCCNC(=N)N)C(=O)N[C@@H](Cc1ccccc1)C(N)=O)C(C)C [PrRP8-20] (H-WYASRGIRPVGRF-NH2)

EC50 (W^2.71A PrRP receptor): 593 ± 78 nM
EC50 (F^2.66A PrRP receptor): 6.2 ± 3.3 nM
EC50 (wt hPrRP receptor): 2.2 ± 0.3 nM
EC50 (F^2.73A PrRP receptor): 4.4 ± 2 nM
EC50 (R^2.69A PrRP receptor): 4.2 ± 2.5 nM
EC50 (Y^2.64A PrRP receptor): 50 ± 7.5 nM
EC50 (E^2.67A PrRP receptor): 7.2 ± 3.4 nM
Molecule: CC[C@H](C)[C@H](NC(=O)CNC(=O)[C@H](CCCNC(=N)N)NC(=O)[C@H](CO)NC(=O)[C@H](C)NC(=O)[C@H](Cc1ccc(O)cc1)NC(=O)[C@H](Cc1c[nH]c2ccccc12)NC(=O)[C@H](C)NC(=O)[C@@H]1CCCN1C(=O)[C@H](CC(N)=O)NC(=O)[C@@H](NC(=O)[C@H](CC(=O)O)NC(=O)[C@@H]1CCCN1C(=O)[C@@H](N)[C@@H](C)O)[C@@H](C)CC)C(=O)N[C@@H](CCCNC(=N)N)C(=O)N1CCC[C@H]1C(=O)N[C@H](C(=O)NCC(=O)N[C@@H](CCCNC(=N)N)C(=O)N[C@@H](Cc1ccccc1)C(N)=O)C(C)C [PrRP20] (H-TPDINPAWYASRGIRPVGRF-NH2)

Kd (PrRP receptor (GPR10)): 0.58 nM
B1: PrRP20 (peptide)
chain: {(3H)propionyl}-TPDINPAWYASRGIRPVGRF-NH2
